Assay results: PMC3237191 (FEBS letters, 2011)

Assays:
DGKε (DGKε-His6) [1] = molecular target: T1, DGKε (DGKε-His6) (Homo sapiens, UniProt P52429); experiment: Triton X-100/DOPC mixed micelle assay with [γ-32P]-ATP, nonlinear regression; type: biochemical; conditions: competitive; substrate 18:0/20:4-DAG; 0.1 mM ATP; 15 mM Triton X-100; lysate
T1 sequence (P52429 1-567): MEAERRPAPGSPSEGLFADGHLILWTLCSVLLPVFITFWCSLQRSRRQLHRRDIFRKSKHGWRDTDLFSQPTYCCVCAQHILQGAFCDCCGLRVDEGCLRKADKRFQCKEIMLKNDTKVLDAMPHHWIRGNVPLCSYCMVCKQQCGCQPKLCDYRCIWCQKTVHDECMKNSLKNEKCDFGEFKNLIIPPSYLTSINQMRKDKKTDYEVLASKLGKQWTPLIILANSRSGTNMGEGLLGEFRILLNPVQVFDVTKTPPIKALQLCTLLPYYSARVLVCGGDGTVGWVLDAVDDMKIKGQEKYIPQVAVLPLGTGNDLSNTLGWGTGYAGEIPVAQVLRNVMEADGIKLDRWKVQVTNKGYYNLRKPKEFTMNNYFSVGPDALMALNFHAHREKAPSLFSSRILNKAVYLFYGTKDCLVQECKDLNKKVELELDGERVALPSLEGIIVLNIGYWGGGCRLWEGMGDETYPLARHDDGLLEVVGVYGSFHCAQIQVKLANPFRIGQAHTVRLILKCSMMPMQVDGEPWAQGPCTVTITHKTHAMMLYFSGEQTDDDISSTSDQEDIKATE
Procedure, shortened: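 DGKε-His6 was taken from the high-speed supernatant of NP-40-lysed, sonicated Sf21 cells infected with baculovirus. It phosphorylated 18:0/20:4-DAG or 20:4/20:4-DAG in Triton X-100/DOPC mixed micelles with [γ-32P]-ATP, with a phosphatidic acid species added as inhibitor. PA stock levels were set from measured phosphate content. Ki was fitted by nonlinear regression to a competitive inhibition model.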

DGKε (DGKε-His6) [2] = molecular target: T1, DGKε (DGKε-His6); experiment: Triton X-100/DOPC mixed micelle assay with [γ-32P]-ATP; type: biochemical; conditions: 0.1 mM ATP; 15 mM Triton X-100; 22.5 mol% DOPC; lysate
Procedure, shortened: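 Enzyme is the 100,000 g supernatant (30 min, 4 °C) of baculovirus-infected Sf21 cells expressing human DGKε-His6. Cells were lysed 10 min on ice in 1% NP-40, 20 mM Tris-HCl pH 7.5, 150 mM NaCl, 1 mM EDTA, phosphatase and protease inhibitors, then sonicated 5 min. DAG substrate was dried with DOPC into lipid films for the micelles, and DAG level was varied. Run in triplicate. Vmax and Km come from nonlinear regression of v0 versus [S] and from Hanes plots.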

| Ki, mol% (DGKε (DGKε-His6) [1]) [mol%] | Km (mol%) (DGKε (DGKε-His6) [2]) | SMILES |
| --- | --- | --- |
| 4.4 ± 1.0 | – | CCCCC/C=C\C/C=C\C/C=C\C/C=C\CCCC(=O)OC[C@H](COP(=O)(O)O)OC(=O)CCC/C=C\C/C=C\C/C=C\C/C=C\CCCCC [20:4/20:4-PA] |
| – | 2.0 ± 0.7 | CCCCC/C=C\C/C=C\C/C=C\C/C=C\CCCC(=O)O[C@@H](CO)COC(=O)CCCCCCCCCCCCCCCCC [18:0/20:4-DAG, 1-stearoyl-2-arachidonoyl-DAG] |
| – | 3.5 ± 0.4 | CCCCC/C=C\C/C=C\CCCCCCCC(=O)OC[C@H](CO)OC(=O)CCCCCCC/C=C\C/C=C\CCCCC [18:2/18:2-DAG] |
| – | 2.0 ± 0.7 | CCCCC/C=C\C/C=C\C/C=C\C/C=C\CCCC(=O)OC[C@H](CO)OC(=O)CCC/C=C\C/C=C\C/C=C\C/C=C\CCCCC [20:4/20:4-DAG, 1,2-diarachidonoyl-DAG] |
